Calls of active or inactive are those of the source. No cut-off for these calls is given here.
Assays:
[1] = biological target: T1, Peroxisome proliferator-activated receptor gamma (Homo sapiens) (UniProt P37231); assay: Transactivation of GAL4-fused PPARgamma ligand binding domain transfected in human HepG2 cells at 10 uM after 18 hrs by luciferase reporter gene assay; format: cell-based
T1 sequence (whole entry): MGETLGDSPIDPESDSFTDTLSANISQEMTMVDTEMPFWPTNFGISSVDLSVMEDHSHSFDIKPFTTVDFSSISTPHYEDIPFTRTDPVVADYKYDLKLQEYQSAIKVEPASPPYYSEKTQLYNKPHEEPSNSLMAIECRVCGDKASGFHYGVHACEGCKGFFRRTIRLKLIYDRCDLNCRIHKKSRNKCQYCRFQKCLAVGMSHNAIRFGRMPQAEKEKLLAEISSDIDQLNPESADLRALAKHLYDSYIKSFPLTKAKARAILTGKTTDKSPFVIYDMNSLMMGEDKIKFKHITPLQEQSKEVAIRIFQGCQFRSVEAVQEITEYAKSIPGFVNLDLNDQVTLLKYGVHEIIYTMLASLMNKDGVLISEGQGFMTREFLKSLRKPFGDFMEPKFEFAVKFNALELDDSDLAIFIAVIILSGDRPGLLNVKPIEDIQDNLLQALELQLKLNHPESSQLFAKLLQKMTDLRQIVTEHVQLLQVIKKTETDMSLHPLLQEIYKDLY

[2] = biological target: T1, Peroxisome proliferator-activated receptor gamma (Homo sapiens); assay: Covalent binding affinity to N-terminal His6-tagged PPARgamma ligand binding domain (195 to 477 amino acid residues) at 20 uM after 60 to 180 mins by RP-LC-MS analysis
Method in brief: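 PPARγ-LBD (1 μM) incubated with compound (20 μM) in PBS pH 7.5 at 37 °C for 60 and 180 min; aliquots analysed by RP-LC-MS on C4 column, 20–70% aqueous acetonitrile gradient with 0.05% TFA/1% formic acid over 25 min, spectra m/z 1500–3000.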

[3] = biological target: T2, Peroxisome proliferator-activated receptor gamma (Homo sapiens, UniProt P37231); assay: (§1) Transactivation of GAL4-fused PPARgamma ligand binding domain transfected in human HepG2 cells by luciferase reporter gene assay; format: cell-based
T2 sequence (P37231 whole entry): T1 sequence (whole entry)
Method in brief: (§2)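 GAL4–PPARγ LBD luciferase transactivation in HepG2 cells; concentration–response at 1, 10 and 50 μM (rosiglitazone 10, 100, 500 nM); luciferase measured in cell extracts; relative EC50 estimated from curves; mean ± SE of three experiments.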

[4] = biological target: T1, Peroxisome proliferator-activated receptor gamma (Homo sapiens); assay: as §1; format: cell-based; method in brief: as §2
[5] = biological target: T3, Peroxisome proliferator-activated receptor delta (Homo sapiens) (UniProt Q03181); assay: Transactivation of GAL4-fused PPARbeta ligand binding domain transfected in human HepG2 cells at 10 uM after 18 hrs by luciferase reporter gene assay; format: cell-based
T3 sequence (whole entry): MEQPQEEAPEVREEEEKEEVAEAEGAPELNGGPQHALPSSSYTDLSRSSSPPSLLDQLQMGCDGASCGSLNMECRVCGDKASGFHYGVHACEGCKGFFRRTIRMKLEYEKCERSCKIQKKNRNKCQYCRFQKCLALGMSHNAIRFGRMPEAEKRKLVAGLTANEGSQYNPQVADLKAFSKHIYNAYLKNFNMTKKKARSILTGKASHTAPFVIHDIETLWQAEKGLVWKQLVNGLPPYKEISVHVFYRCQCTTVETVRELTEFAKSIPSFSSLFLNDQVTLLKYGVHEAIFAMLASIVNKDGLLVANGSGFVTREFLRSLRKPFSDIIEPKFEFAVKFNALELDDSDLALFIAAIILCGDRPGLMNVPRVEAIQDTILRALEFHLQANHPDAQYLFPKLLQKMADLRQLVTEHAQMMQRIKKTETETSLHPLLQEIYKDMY

[6] = biological target: T4, Peroxisome proliferator-activated receptor alpha (Homo sapiens) (UniProt Q07869); assay: Transactivation of GAL4-fused PPARalpha ligand binding domain transfected in human HepG2 cells at 10 uM after 18 hrs by luciferase reporter gene assay; format: cell-based
T4 sequence (whole entry): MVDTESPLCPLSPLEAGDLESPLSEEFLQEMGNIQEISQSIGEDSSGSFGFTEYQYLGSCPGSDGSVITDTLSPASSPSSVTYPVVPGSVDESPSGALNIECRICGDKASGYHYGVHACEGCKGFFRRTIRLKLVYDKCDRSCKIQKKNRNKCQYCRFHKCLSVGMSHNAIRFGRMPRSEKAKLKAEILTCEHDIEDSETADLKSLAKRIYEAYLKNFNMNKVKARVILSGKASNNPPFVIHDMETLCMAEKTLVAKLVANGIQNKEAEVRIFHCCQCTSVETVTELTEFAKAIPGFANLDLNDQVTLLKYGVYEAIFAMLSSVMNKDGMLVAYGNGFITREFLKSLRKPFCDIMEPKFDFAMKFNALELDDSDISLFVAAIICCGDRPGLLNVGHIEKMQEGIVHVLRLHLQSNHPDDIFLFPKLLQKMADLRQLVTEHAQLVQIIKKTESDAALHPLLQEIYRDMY

[7] = biological target: T1, Peroxisome proliferator-activated receptor gamma (Homo sapiens); assay: Transactivation of PPARgamma in human HepG2 cells assessed as induction of SCD1 mRNA expression at 10 uM after 18 hrs by RT-PCR analysis relative to untreated control; format: cell-based
Method in brief: (§3)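 Serum-starved HepG2 cells (E-MEM, 10% FBS at maintenance, 37 °C) treated 18 h with 10 μM compound; total RNA by TRIzol, DNase I, random-primed RT; SYBR Green qPCR, 40 cycles; normalized to GAPDH, relative to untreated cells set to 1; triplicate, experiment repeated twice.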

[8] = biological target: T1, Peroxisome proliferator-activated receptor gamma (Homo sapiens); assay: Transactivation of PPARgamma in human THP1 cells assessed as decrease in LPS-induced MCP1 mRNA expression at 10 uM preincubated for 3 hrs prior to LPS challenge measured after 18 hrs by RT-PCR analysis relative to untreated control; format: cell-based; conditions: THP-1
Method in brief: (§4)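 Serum-starved THP-1 cells pretreated 3 h with 10 μM compound (rosiglitazone 100 nM reference), then LPS 1 μg/mL for 18 h; total RNA SYBR Green real-time PCR, GAPDH-normalized, expressed relative to untreated cells set to 1; triplicate, repeated twice.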

[9] = biological target: T1, Peroxisome proliferator-activated receptor gamma (Homo sapiens); assay: Transactivation of PPARgamma in human THP1 cells assessed as decrease in LPS-induced IL6 mRNA expression at 10 uM preincubated for 3 hrs prior to LPS challenge measured after 18 hrs by RT-PCR analysis relative to untreated control; format: cell-based; conditions: THP-1; method in brief: as §4
[10] = biological target: T1, Peroxisome proliferator-activated receptor gamma (Homo sapiens); assay: Transactivation of PPARgamma in human HepG2 cells assessed as induction of PEPCK mRNA expression at 10 uM after 18 hrs by RT-PCR analysis relative to untreated control; format: cell-based; method in brief: as §3
[11] = biological target: T1, Peroxisome proliferator-activated receptor gamma (Homo sapiens); assay: Transactivation of PPARgamma in human HepG2 cells assessed as induction of CD36 mRNA expression at 10 uM after 18 hrs by RT-PCR analysis relative to untreated control; format: cell-based; method in brief: as §3
[12] = biological target: T1, Peroxisome proliferator-activated receptor gamma (Homo sapiens); assay: Antagonist activity at GAL4-fused PPARgamma ligand binding domain transfected in human HepG2 cells assessed as decrease in rosiglitazone-induced transactivation at 50 uM after 18 hrs by luciferase reporter gene assay; format: cell-based
[13] = biological target: T1, Peroxisome proliferator-activated receptor gamma (Homo sapiens); assay: Covalent binding affinity to N-terminal His6-tagged PPARgamma ligand binding domain (195 to 477 amino acid residues) by MALDI-MS and MALDI-MS/MS method
Method in brief: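 Protein–ligand adduct digested with trypsin (E:S 1:100, 1 h, 37 °C), desalted on C18 ZIP-TIP, analysed by MALDI-MS in reflectron positive mode with α-cyano-4-hydroxycinnamic acid matrix, m/z 700–5000; peptide numbering per full-length PPARγ.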

Compound | Activity [1] | Activity [5] | Activity [6] | further results
CCC1=C[C@@](CC)(C[C@@H](CC)CCC(C)=O)O/C1=C\C(=O)OC | inactive |  |  | Activity [2]: inactive
CCC1=C[C@@](CC)(C[C@H](/C=C/[C@H](C)O)CC)O/C1=C\C(=O)OC | Active | inactive | inactive | EC50 [3]: 10 µM; Activity [4]: Dose-dependent effect; Activity [7]: Active; Activity [8]: Active; Activity [9]: Active; Activity [10]: Active; Activity [11]: Active
CCCC[C@H](CC)C[C@]1(CC)C=C(CC)C(=O)O1 |  | inactive | inactive | 
CCC1=C[C@@](CC)(C/C(=C/[C@@H](O)CC)CC)OC1=O |  | inactive | inactive | 
CCC1=C[C@@](CC)(C/C(=C\[C@@H](O)CC)CC)OC1=O |  | inactive | inactive | 
CCC1=C[C@@](CC)(C/C(=C\[C@H](O)CC)CC)OC1=O |  | inactive | inactive | 
CCCC[C@H](CC)C[C@]1(CC)C=C(CC)/C(=C/C(=O)OC)O1 |  | inactive | inactive | Activity [12]: Active
CCC1=C[C@@](CC)(C/C(=C/[C@@H](O)CC)CC)O/C1=C\C(=O)OC |  | inactive | inactive | 
CC[C@@H]1C[C@@]2(CC)O/C(=C\C(=O)OC)[C@@]3(CC)OO[C@H]([C@@H](C)O)[C@@H]1[C@@H]23 |  | inactive | inactive | 

The next lines start with results.

Activity [1] | Activity [5] | Activity [6] | Compound | further results
Active | inactive | inactive | CCC1=C[C@@](CC)(C[C@H](/C=C/C(C)=O)CC)OC1=O | EC50 [3]: 2 µM; Activity [4]: Dose-dependent effect; Activity [7]: Active; Activity [10]: inactive; Activity [11]: Active; Activity [2]: Active
inactive |  |  | CCC1=C[C@@](CC)(C[C@@H](CC)CCC(C)=O)OC1=O | Activity [2]: inactive
 | inactive | inactive | CC/C=C/[C@H](CC)C[C@]1(CC)C=C(CC)/C(=C/C(=O)OC)O1 | Activity [12]: Active
Active | inactive | inactive | CCC1=C[C@@](CC)(C[C@H](/C=C/C(C)=O)CC)O/C1=C\C(=O)OC | EC50 [3]: 5 µM; Activity [4]: Dose-dependent effect; Activity [13]: Active; Activity [7]: Active; Activity [10]: Active; Activity [11]: inactive; Activity [2]: Active
 | inactive | inactive | CC/C=C/[C@H](CC)C[C@]1(CC)C=C(CC)C(=O)O1 | 
 | inactive | inactive | CCC1=C[C@@](CC)(C[C@H](/C=C/[C@@H](C)O)CC)OC1=O | 

From ChEMBL document CHEMBL2176931, “Plakilactones from the marine sponge Plakinastrella mamillaris. Discovery of a new class of marine ligands of peroxisome proliferator-activated receptor γ” (J Med Chem, 2012)
